Experimental data as given in paper PMC10213863 (Cell Reports Medicine, 2023).

Assays:
TLR3 = TLR3 (Homo sapiens, UniProt O15455); assay: Ramos Blue reporter B cell line, Poly; format: cell-based; conditions: Ramos cells; Poly(I:C) stimulation
Method in brief: (§1)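 Ramos Blue B reporter cells were pre-treated 30 min at 37°C, 5% CO2 with increasing concentrations of test compound or 0.25% v/v DMSO. They were then stimulated with the respective agonist, and reporter activity was read.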

[1] = system: tumor necrosis factor (TNF) receptor; assay: Ramos Blue reporter B cell line, TNF stimulation; format: cell-based, human; conditions: Ramos cells; up to 10 μM; n = 4, data not shown
Method in brief: as §1

TLR9 = molecular target: T1, TLR9 (Homo sapiens, UniProt Q9NR96); assay: Human whole blood assay, ODN-IFN-α; format: cell-based
T1 sequence (Q9NR96 26-1032): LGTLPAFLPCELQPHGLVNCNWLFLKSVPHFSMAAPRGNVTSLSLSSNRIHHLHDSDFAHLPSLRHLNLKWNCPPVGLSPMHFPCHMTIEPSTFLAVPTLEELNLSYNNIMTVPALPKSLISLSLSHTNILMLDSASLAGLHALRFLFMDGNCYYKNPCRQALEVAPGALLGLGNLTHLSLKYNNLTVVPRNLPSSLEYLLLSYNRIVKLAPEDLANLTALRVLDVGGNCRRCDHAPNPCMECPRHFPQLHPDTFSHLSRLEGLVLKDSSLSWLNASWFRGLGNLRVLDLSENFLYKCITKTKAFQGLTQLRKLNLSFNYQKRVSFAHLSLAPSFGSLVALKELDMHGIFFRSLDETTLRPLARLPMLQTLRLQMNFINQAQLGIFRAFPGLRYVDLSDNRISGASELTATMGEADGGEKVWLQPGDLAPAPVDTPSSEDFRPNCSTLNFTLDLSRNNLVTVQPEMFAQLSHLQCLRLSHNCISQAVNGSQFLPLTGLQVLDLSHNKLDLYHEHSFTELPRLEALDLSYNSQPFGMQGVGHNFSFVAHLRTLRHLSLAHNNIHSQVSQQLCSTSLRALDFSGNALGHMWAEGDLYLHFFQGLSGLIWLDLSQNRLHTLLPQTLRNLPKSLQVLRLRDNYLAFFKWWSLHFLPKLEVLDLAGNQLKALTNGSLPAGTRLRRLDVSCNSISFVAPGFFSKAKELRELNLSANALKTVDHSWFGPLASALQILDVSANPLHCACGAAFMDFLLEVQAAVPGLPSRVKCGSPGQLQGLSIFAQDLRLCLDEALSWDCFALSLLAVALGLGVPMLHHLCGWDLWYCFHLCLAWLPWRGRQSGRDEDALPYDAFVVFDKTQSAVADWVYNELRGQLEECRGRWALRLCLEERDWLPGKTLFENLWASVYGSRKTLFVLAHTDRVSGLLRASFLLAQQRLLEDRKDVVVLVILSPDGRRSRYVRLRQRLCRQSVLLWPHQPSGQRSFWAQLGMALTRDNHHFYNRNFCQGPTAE
Method in brief: (§2)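 Fresh human blood or 129/Sv mouse blood was taken into citrate and diluted 1:1 with RPMI1640. It was pre-incubated 30 min at 37°C, 5% CO2 with increasing concentrations of test compound or 0.25% v/v DMSO (final). Blood was then stimulated with TLR agonists at doses from earlier work, or with R848 (3 μM), and cytokines were quantified. Viability was checked by ATPlite luminescence.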

TLR4 = TLR4 (Homo sapiens, UniProt O00206); assay: Human whole blood assay, LPS-TNF; format: cell-based
Method in brief: as §2

murine TLR7 = murine TLR7 (Mus musculus, UniProt P58681); assay: Murine whole blood assay, ssRNA-induced IFN-α and TNF; format: cell-based
Method in brief: as §2

TLR8 = molecular target: T2, TLR8 (Homo sapiens, UniProt Q9NR97); assay: Human neutrophil ROS production, TL8-506 stimulation; format: cell-based
T2 sequence (Q9NR97 27-1041): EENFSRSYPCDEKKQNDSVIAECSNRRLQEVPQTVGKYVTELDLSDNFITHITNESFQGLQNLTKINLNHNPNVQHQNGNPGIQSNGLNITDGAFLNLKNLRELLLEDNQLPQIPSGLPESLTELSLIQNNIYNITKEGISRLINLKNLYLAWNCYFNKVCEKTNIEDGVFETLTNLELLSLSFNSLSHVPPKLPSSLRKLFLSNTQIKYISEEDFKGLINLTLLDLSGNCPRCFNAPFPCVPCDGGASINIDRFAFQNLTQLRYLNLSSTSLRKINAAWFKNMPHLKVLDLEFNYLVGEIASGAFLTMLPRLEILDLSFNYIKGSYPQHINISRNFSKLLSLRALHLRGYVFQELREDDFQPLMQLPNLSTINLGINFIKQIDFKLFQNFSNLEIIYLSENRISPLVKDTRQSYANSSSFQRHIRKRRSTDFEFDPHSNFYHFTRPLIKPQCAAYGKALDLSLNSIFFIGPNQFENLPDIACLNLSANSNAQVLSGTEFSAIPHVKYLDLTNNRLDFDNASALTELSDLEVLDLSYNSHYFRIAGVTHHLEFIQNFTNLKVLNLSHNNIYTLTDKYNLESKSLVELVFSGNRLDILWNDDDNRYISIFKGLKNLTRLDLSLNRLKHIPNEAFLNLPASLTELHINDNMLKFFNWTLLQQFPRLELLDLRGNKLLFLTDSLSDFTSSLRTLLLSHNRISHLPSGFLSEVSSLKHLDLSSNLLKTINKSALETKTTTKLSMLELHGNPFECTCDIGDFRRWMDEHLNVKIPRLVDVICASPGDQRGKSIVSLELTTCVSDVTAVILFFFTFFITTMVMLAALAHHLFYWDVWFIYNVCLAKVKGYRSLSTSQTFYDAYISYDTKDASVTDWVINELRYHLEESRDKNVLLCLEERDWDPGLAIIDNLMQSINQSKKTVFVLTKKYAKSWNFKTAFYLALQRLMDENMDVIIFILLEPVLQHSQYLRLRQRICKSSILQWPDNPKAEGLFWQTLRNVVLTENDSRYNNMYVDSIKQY
Method in brief: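 Cells were pre-treated 30 min with increasing concentrations of test compound or 0.1% v/v DMSO. They were then stimulated 30 min at 37°C, 5% CO2 with TL8-506 or PMA (50 ng/mL). ROS was detected with 2 μM dihydrorhodamine for 15 min at 37°C and read by flow cytometry. Signals were normalized to vehicle; viability was checked by CellTiter-Glo.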

NZB/W F1 mice = assay: NZB/W F1 model repeated at a different site, therapeutic twice-daily oral dosing; format: in vivo, mouse
Method in brief: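 This repeat NZB/W F1 study had three differences. Mice were included at dipstick proteinuria score 2 (0.3–1 mg/mL), proteinuria was scored by dipstick, and test compound was given orally b.i.d. rather than in food. Kidney IgM and IgG deposits were quantified as positively stained area over total section area on ten sections per mouse, then averaged.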

[2] = therapeutic b.i.d. p.o. after robust proteinuria

Chain of murine TLR7 (P58681 27-1050): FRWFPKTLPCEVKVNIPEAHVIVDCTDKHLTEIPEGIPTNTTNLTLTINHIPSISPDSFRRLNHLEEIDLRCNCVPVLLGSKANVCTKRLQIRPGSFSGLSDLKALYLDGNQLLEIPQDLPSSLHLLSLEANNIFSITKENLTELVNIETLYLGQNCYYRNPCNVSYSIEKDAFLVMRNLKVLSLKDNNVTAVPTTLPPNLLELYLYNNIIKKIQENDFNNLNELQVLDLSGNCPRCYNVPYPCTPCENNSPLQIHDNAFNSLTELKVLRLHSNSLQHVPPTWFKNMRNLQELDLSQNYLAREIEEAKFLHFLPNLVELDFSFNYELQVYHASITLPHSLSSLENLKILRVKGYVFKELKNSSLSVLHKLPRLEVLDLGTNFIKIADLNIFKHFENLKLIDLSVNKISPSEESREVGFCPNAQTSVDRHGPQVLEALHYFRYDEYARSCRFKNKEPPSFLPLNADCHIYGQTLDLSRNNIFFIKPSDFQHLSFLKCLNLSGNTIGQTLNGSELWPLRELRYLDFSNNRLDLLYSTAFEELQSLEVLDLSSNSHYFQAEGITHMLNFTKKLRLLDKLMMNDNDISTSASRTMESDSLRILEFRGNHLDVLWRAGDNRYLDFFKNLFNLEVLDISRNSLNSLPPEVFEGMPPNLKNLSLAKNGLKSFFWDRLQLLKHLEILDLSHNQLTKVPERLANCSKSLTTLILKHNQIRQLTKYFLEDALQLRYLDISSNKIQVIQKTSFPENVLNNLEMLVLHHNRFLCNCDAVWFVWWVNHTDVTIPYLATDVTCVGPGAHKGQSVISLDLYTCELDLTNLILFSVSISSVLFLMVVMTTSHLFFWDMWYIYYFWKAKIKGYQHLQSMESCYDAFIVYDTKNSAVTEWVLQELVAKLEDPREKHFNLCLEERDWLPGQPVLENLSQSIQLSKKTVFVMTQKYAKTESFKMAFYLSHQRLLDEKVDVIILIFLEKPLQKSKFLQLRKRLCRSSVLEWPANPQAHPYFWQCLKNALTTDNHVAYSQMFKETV
Chain of TLR4 (O00206 24-839): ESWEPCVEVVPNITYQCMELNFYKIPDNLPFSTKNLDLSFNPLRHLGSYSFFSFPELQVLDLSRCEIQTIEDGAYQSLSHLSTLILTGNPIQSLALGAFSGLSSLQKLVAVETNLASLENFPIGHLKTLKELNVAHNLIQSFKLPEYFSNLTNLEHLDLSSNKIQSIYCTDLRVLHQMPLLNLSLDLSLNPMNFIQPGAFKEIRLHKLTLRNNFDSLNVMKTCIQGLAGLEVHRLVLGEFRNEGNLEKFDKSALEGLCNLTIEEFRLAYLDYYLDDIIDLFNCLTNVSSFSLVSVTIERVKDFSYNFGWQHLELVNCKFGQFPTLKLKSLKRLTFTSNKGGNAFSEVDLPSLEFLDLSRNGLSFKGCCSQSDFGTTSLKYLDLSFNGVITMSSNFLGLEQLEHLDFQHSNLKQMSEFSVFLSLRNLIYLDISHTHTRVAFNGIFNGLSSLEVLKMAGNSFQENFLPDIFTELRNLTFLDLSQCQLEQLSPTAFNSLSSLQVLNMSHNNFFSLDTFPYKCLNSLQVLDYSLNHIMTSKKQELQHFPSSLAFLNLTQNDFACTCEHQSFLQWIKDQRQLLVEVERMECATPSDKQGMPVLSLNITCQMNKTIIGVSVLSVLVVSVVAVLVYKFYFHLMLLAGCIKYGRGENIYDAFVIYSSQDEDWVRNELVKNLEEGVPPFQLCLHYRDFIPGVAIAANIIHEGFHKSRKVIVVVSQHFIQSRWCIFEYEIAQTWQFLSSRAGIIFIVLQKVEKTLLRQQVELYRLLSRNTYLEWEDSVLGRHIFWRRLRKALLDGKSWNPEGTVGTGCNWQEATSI
Chain of TLR4 (Q9Y6Y9 19-160 partner): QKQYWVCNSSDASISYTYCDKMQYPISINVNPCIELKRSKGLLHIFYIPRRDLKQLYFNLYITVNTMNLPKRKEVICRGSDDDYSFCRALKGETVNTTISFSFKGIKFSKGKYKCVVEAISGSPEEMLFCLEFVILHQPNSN
Chain of TLR3 (O15455 24-904): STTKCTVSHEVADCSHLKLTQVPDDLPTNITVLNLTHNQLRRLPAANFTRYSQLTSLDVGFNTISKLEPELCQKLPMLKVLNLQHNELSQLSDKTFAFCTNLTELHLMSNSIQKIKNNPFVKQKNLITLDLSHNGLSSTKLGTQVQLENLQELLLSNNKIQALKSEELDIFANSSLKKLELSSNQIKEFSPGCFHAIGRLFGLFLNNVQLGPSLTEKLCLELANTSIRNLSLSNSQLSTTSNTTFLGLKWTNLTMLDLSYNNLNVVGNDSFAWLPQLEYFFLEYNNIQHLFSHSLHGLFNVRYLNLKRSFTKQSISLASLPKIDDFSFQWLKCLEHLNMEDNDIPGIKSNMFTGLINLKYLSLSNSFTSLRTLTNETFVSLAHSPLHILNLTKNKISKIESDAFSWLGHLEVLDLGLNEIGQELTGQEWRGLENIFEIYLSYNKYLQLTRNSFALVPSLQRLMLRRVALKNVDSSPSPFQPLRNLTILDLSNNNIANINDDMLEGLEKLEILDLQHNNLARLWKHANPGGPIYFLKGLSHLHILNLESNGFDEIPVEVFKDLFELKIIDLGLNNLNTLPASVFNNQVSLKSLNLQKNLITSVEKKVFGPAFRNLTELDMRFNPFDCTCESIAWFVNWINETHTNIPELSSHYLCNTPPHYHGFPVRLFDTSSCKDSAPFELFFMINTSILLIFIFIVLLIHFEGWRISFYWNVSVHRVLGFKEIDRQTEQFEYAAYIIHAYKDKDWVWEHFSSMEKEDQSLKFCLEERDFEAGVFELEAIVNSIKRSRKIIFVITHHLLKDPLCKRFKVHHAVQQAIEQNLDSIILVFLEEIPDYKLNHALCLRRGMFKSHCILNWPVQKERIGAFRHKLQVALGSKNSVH

SMILES: Cc1cc(N2CCc3c(c(C)nn3CC34CCC(NC(=O)[C@@H]5COCCN5)(CC3)CC4)C2)c2cnn(C)c2n1 [MHV370, (S)-N-(4-((5-(1,6-dimethyl-1H-pyrazolo[3,4-b]pyridin-4-yl)-3-methyl-4,5,6,7-tetrahydro-1H-pyrazolo[4,3-c]pyridin-1-yl)methyl)bicyclo[2.2.2]octan-1-yl)morpholine-3-carboxamide]
- inhibitory activity against TLR3 (TLR3): no or very limited inhibitory activity
- interference with TNF receptor-driven activity [1]: did not interfere
- IC50 (TLR9): 1.32 µM
- activity following TLR4 activation (TLR4): inactive
- IC50 (murine TLR7; IC50, TLR7 (ssRNA-IFN-α), mouse blood, mean ± SEM (n)): 0.058 ± 0.01 µM
- potency on mouse whole blood relative to human whole blood (fold lower) (murine TLR7; mouse vs human whole blood): about 10 fold
- IC50 (TLR8): 0.0052 ± 0.0015 µM
- IgM and IgG deposition in kidneys (histology) (NZB/W F1 mice; therapeutic b.i.d. p.o.): substantially reduced
- proteinuria (dipstick score) (NZB/W F1 mice; [2]): reduced proteinuria
- survival (NZB/W F1 mice; [2]): increased survival
